{
  "source": "ChEMBL document CHEMBL4364301",
  "about": "(Eur J Med Chem, 2019)",
  "assay_type_in_all_cases": "functional",
  "key": {"[1]": {"tested_on": "LNCaP", "assay": "Antiproliferative activity against human LNCAP cells assessed as T/C value at 1 x 10^1 uM incubated for 96 hrs by propidium iodide based 2D monolayer assay", "in_short": "(§1)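 Cells were kept in RPMI 1640 with 25 mM HEPES, 10% FCS and gentamicin at 37 °C under 5% CO2, and plated at 4,000-20,000 cells/well. After 24 h recovery, compound in medium or medium alone (control wells) was added at 10 half-log concentrations from 0.0032 to 100 µM, in triplicate, with at most 0.3% DMSO. After 96 h, wells were PBS-washed, stained with 7 µg/ml PI and 0.1% Triton X-100, and fluorescence read at 530/620 nm. IC50 came from a 4-parameter fit, geometric mean.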"}, "[2]": {"tested_on": "CWR22R", "assay": "Antiproliferative activity against human 22Rv1 cells assessed as T/C value at 1 x 10^1 uM incubated for 96 hrs by propidium iodide based 2D monolayer assay", "in_short": "as §1"}, "[3]": {"tested_on": "DU-145", "assay": "Antiproliferative activity against human DU145 cells assessed as T/C value at 1 x 10^-2 uM incubated for 96 hrs by propidium iodide based 2D monolayer assay", "in_short": "as §1, with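 “After” for “Cells were kept in RPMI 1640 with 25 mM HEPES, 10% FCS and gentamicin at 37 °C under 5% CO2, and plated at 4,000-20,000 cells/well. After”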"}, "[4]": {"tested_on": "CWR22R", "assay": "Antiproliferative activity against human 22Rv1 cells assessed as reduction in cell growth incubated for 96 hrs by propidium iodide based 2D monolayer assay", "details": "22Rv1, 96 h", "in_short": "as §1, with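 “After” for “Cells were kept in RPMI 1640 with 25 mM HEPES, 10% FCS and gentamicin at 37 °C under 5% CO2, and plated at 4,000-20,000 cells/well. After”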"}, "[5]": {"tested_on": "CWR22R", "assay": "Antiproliferative activity against human 22Rv1 cells assessed as T/C value at 1 x 10^2 uM incubated for 96 hrs by propidium iodide based 2D monolayer assay", "in_short": "as §1"}, "[6]": {"tested_on": "DU-145", "assay": "Antiproliferative activity against human DU145 cells assessed as T/C value at 1 x 10^-1 uM incubated for 96 hrs by propidium iodide based 2D monolayer assay", "in_short": "as §1, with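 “After” for “Cells were kept in RPMI 1640 with 25 mM HEPES, 10% FCS and gentamicin at 37 °C under 5% CO2, and plated at 4,000-20,000 cells/well. After”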"}, "[7]": {"tested_on": "VCaP", "assay": "Antiproliferative activity against human VCaP cells assessed as T/C value at 3.2 x 10^-1 uM incubated for 96 hrs by propidium iodide based 2D monolayer assay", "in_short": "(§2)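 VCaP cells in RPMI 1640 with 10% FCS at 37 °C, 5% CO2, seeded 4,000–20,000 cells/well and left 24 h before dosing. Compounds from DMSO stocks were diluted in half-log steps in medium, 10 concentrations 0.0032–100 μM, triplicate wells, max 0.3% DMSO. After 96 h, cells were washed, stained with 7 μg/ml propidium iodide plus 0.1% Triton X-100 for 1–2 h at room temperature, and fluorescence read at ex 530/em 620 nm.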"}, "[8]": {"tested_on": "CWR22R", "assay": "Antiproliferative activity against human 22Rv1 cells assessed as T/C value at 1 x 10^-2 uM incubated for 96 hrs by propidium iodide based 2D monolayer assay", "in_short": "as §1"}, "[9]": {"tested_on": "VCaP", "assay": "Antiproliferative activity against human VCaP cells assessed as reduction in cell growth incubated for 96 hrs by propidium iodide based 2D monolayer assay", "in_short": "as §2"}, "[10]": {"tested_on": "DU-145", "assay": "Antiproliferative activity against human DU145 cells assessed as T/C value at 1 x 10^1 uM incubated for 96 hrs by propidium iodide based 2D monolayer assay", "in_short": "as §1, with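 “After” for “Cells were kept in RPMI 1640 with 25 mM HEPES, 10% FCS and gentamicin at 37 °C under 5% CO2, and plated at 4,000-20,000 cells/well. After”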"}, "[11]": {"tested_on": "DU-145", "assay": "Antiproliferative activity against human DU145 cells assessed as T/C value at 1 uM incubated for 96 hrs by propidium iodide based 2D monolayer assay", "in_short": "as §1, with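 “After” for “Cells were kept in RPMI 1640 with 25 mM HEPES, 10% FCS and gentamicin at 37 °C under 5% CO2, and plated at 4,000-20,000 cells/well. After”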"}, "[12]": {"tested_on": "CWR22R", "assay": "Antiproliferative activity against human 22Rv1 cells assessed as T/C value at 3.2 uM incubated for 96 hrs by propidium iodide based 2D monolayer assay", "in_short": "as §1"}, "[13]": {"tested_on": "CWR22R", "assay": "Antiproliferative activity against human 22Rv1 cells assessed as T/C value at 3.2 x 10^1 uM incubated for 96 hrs by propidium iodide based 2D monolayer assay", "in_short": "as §1"}, "[14]": {"tested_on": "DU-145", "assay": "Antiproliferative activity against human DU145 cells assessed as T/C value at 3.2 x 10^-1 uM incubated for 96 hrs by propidium iodide based 2D monolayer assay", "in_short": "as §1, with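 “After” for “Cells were kept in RPMI 1640 with 25 mM HEPES, 10% FCS and gentamicin at 37 °C under 5% CO2, and plated at 4,000-20,000 cells/well. After”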"}, "[15]": {"tested_on": "CWR22R", "assay": "Antiproliferative activity against human 22Rv1 cells assessed as T/C value at 1 uM incubated for 96 hrs by propidium iodide based 2D monolayer assay", "in_short": "as §1"}, "[16]": {"tested_on": "VCaP", "assay": "Antiproliferative activity against human VCaP cells assessed as T/C value at 1 uM incubated for 96 hrs by propidium iodide based 2D monolayer assay", "in_short": "as §1"}, "[17]": {"tested_on": "LNCaP", "assay": "Antiproliferative activity against human LNCAP cells assessed as T/C value at 3.2 x 10^-1 uM incubated for 96 hrs by propidium iodide based 2D monolayer assay", "in_short": "as §1"}, "[18]": {"tested_on": "VCaP", "assay": "Antiproliferative activity against human VCaP cells assessed as T/C value at 3.2 uM incubated for 96 hrs by propidium iodide based 2D monolayer assay", "in_short": "as §1"}, "[19]": {"tested_on": "DU-145", "assay": "Antiproliferative activity against human DU145 cells assessed as T/C value at 3.2 x 10^1 uM incubated for 96 hrs by propidium iodide based 2D monolayer assay", "in_short": "as §1"}, "[20]": {"tested_on": "VCaP", "assay": "Antiproliferative activity against human VCaP cells assessed as T/C value at 1 x 10^-2 uM incubated for 96 hrs by propidium iodide based 2D monolayer assay", "in_short": "as §1"}, "[21]": {"tested_on": "LNCaP", "assay": "Antiproliferative activity against human LNCAP cells assessed as T/C value at 3.2 x 10^-2 uM incubated for 96 hrs by propidium iodide based 2D monolayer assay", "in_short": "as §1"}, "[22]": {"tested_on": "CWR22R", "assay": "Antiproliferative activity against human 22Rv1 cells assessed as T/C value at 3.2 x 10^-2 uM incubated for 96 hrs by propidium iodide based 2D monolayer assay", "in_short": "as §1"}, "[23]": {"tested_on": "VCaP", "assay": "Antiproliferative activity against human VCaP cells assessed as T/C value at 1 x 10^1 uM incubated for 96 hrs by propidium iodide based 2D monolayer assay", "in_short": "as §1"}, "[24]": {"tested_on": "DU-145", "assay": "Antiproliferative activity against human DU145 cells assessed as T/C value at 3.2 x 10^-3 uM incubated for 96 hrs by propidium iodide based 2D monolayer assay", "in_short": "as §1, with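 “After” for “Cells were kept in RPMI 1640 with 25 mM HEPES, 10% FCS and gentamicin at 37 °C under 5% CO2, and plated at 4,000-20,000 cells/well. After”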"}, "[25]": {"tested_on": "LNCaP", "assay": "Antiproliferative activity against human LNCAP cells assessed as T/C value at 3.2 x 10^1 uM incubated for 96 hrs by propidium iodide based 2D monolayer assay", "in_short": "as §1"}, "[26]": {"tested_on": "VCaP", "assay": "Antiproliferative activity against human VCaP cells assessed as T/C value at 3.2 x 10^-2 uM incubated for 96 hrs by propidium iodide based 2D monolayer assay", "in_short": "as §2"}, "[27]": {"tested_on": "CWR22R", "assay": "Antiproliferative activity against human 22Rv1 cells assessed as T/C value at 1 x 10^-1 uM incubated for 96 hrs by propidium iodide based 2D monolayer assay", "in_short": "as §1"}, "[28]": {"tested_on": "DU-145", "assay": "Antiproliferative activity against human DU145 cells assessed as reduction in cell growth incubated for 96 hrs by propidium iodide based 2D monolayer assay", "details": "DU-145, 96 h", "in_short": "as §1, with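 “After” for “Cells were kept in RPMI 1640 with 25 mM HEPES, 10% FCS and gentamicin at 37 °C under 5% CO2, and plated at 4,000-20,000 cells/well. After”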"}, "[29]": {"tested_on": "CWR22R", "assay": "Antiproliferative activity against human 22Rv1 cells assessed as T/C value at 3.2 x 10^-1 uM incubated for 96 hrs by propidium iodide based 2D monolayer assay", "in_short": "as §1"}, "[30]": {"tested_on": "DU-145", "assay": "Antiproliferative activity against human DU145 cells assessed as T/C value at 3.2 uM incubated for 96 hrs by propidium iodide based 2D monolayer assay", "in_short": "as §1"}, "[31]": {"tested_on": "DU-145", "assay": "Antiproliferative activity against human DU145 cells assessed as T/C value at 3.2 x 10^-2 uM incubated for 96 hrs by propidium iodide based 2D monolayer assay", "in_short": "as §1, with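 “After” for “Cells were kept in RPMI 1640 with 25 mM HEPES, 10% FCS and gentamicin at 37 °C under 5% CO2, and plated at 4,000-20,000 cells/well. After”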"}},
  "data": [
    {"smiles": "CC1(C)C(=O)N(c2ccc(C#N)cc2C(F)(F)F)C(=S)N1c1cccc(S(F)(F)(F)(F)F)c1", "values": [
      {"measurement": "T/C", "setting": "[1]", "value": 36, "unit": "%"},
      {"measurement": "T/C", "setting": "[2]", "value": 60, "unit": "%"},
      {"measurement": "T/C", "setting": "[3]", "value": 104, "unit": "%"},
      {"measurement": "IC50", "setting": "[4]", "value": 100, "unit": "µM"},
      {"measurement": "IC70", "setting": "[4]", "value": "> 100", "unit": "µM"},
      {"measurement": "T/C", "setting": "[5]", "value": 51, "unit": "%"},
      {"measurement": "T/C", "setting": "[6]", "value": 103, "unit": "%"},
      {"measurement": "T/C", "setting": "[7]", "value": 89, "unit": "%"},
      {"measurement": "T/C", "setting": "[8]", "value": 104, "unit": "%"},
      {"measurement": "IC50", "setting": "[9]", "value": 100, "unit": "µM"},
      {"measurement": "IC70", "setting": "[9]", "value": "> 100", "unit": "µM"},
      {"measurement": "T/C", "setting": "[10]", "value": 96, "unit": "%"},
      {"measurement": "T/C", "setting": "[11]", "value": 112, "unit": "%"},
      {"measurement": "T/C", "setting": "[12]", "value": 93, "unit": "%"},
      {"measurement": "T/C", "setting": "[13]", "value": 56, "unit": "%"},
      {"measurement": "T/C", "setting": "[14]", "value": 110, "unit": "%"},
      {"measurement": "T/C", "setting": "[15]", "value": 97, "unit": "%"},
      {"measurement": "T/C", "setting": "[16]", "value": 76, "unit": "%"},
      {"measurement": "T/C", "setting": "[17]", "value": 85, "unit": "%"},
      {"measurement": "T/C", "setting": "[18]", "value": 64, "unit": "%"},
      {"measurement": "T/C", "setting": "[19]", "value": 87, "unit": "%"},
      {"measurement": "T/C", "setting": "[20]", "value": 84, "unit": "%"},
      {"measurement": "T/C", "setting": "[21]", "value": 103, "unit": "%"},
      {"measurement": "T/C", "setting": "[22]", "value": 107, "unit": "%"},
      {"measurement": "T/C", "setting": "[23]", "value": 59, "unit": "%"},
      {"measurement": "T/C", "setting": "[24]", "value": 102, "unit": "%"},
      {"measurement": "T/C", "setting": "[25]", "value": 32, "unit": "%"},
      {"measurement": "T/C", "setting": "[26]", "value": 88, "unit": "%"},
      {"measurement": "T/C", "setting": "[27]", "value": 102, "unit": "%"},
      {"measurement": "IC50", "setting": "[28]", "value": 100, "unit": "µM"},
      {"measurement": "IC70", "setting": "[28]", "value": "> 100", "unit": "µM"},
      {"measurement": "T/C", "setting": "[29]", "value": 101, "unit": "%"},
      {"measurement": "T/C", "setting": "[30]", "value": 116, "unit": "%"},
      {"measurement": "T/C", "setting": "[31]", "value": 107, "unit": "%"}
    ]}
  ]
}
